Measured values: ChEMBL document CHEMBL1136847, “Syntheses and potential anti-prostate cancer activities of ionone-based chalcones” (Bioorg Med Chem Lett, 2009)
Where a chain is given by its changes, count along the chain named.

Experiments:
[1] = tested on: Androgen receptor (Homo sapiens), P10275 [T878A]; test: Antagonist activity at androgen receptor T877A mutant in human PC3 cells transiently transfected with pCMV-MMTV-Luc assessed as suppression of DHT-induced receptor transactivation; type: functional, cell-based; details: PC-3
In short: (§1)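 PC-3 cells seeded 24 h before co-transfection with MMTV-luciferase reporter (100 ng), the wild-type, T877A, W741C or H874Y AR plasmid (10 ng) and Renilla null luciferase (10 ng) using Lipofectamine 2000. Medium switched after 5 h to phenol red-free RPMI 1640 with 10% charcoal-stripped FBS. After 16 h, 0.1 nM DHT ± compound (0.1, 1.0 µM) for 24 h. Dual-luciferase read-out, Renilla-standardized, normalized to DHT alone (100%).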

[2] = tested on: T1, Androgen receptor (Homo sapiens), P10275 [H875Y]; test: Antagonist activity at androgen receptor H874Y mutant in human PC3 cells transiently transfected with pCMV-MMTV-Luc assessed as suppression of DHT-induced receptor transactivation; type: functional, cell-based; details: PC-3; in short: as §1
T1 sequence (whole entry): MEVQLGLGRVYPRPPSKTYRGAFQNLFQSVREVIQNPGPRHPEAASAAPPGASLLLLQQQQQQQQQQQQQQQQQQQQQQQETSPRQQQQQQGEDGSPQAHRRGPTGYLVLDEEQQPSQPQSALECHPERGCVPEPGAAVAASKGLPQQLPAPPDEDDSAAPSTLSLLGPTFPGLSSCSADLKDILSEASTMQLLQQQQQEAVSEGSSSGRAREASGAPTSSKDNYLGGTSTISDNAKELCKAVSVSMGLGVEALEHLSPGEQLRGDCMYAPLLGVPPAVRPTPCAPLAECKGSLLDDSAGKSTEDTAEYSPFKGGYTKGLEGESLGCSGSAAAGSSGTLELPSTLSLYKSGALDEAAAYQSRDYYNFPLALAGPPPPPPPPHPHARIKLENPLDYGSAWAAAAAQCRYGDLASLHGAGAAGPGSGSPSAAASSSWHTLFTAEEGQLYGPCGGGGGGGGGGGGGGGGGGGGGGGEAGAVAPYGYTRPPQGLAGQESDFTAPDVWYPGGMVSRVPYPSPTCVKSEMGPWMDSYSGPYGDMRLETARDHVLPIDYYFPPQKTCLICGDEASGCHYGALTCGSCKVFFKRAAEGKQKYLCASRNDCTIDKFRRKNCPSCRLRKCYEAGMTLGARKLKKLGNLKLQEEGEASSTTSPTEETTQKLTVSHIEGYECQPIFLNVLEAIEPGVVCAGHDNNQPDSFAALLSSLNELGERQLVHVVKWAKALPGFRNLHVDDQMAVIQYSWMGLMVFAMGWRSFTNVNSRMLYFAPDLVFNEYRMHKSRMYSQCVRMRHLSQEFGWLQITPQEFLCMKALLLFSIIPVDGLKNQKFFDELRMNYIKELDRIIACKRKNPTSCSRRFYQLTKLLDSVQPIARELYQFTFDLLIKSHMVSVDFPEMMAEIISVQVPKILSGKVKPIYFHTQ

LNCaP = test: Cytotoxicity against androgen-dependent human LNCAP cells with T877A AR mutant after 72 hrs by MTT assay; type: functional, cell-based
In short: (§2)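 Cells seeded at 6000–7000 per well in RPMI 1640 with 10% FBS, penicillin and streptomycin, left overnight, then exposed to a range of concentrations from DMSO stock (final DMSO 0.5%) for 72 h. MTT added for a further 2 h and formazan from viable cells read. IC50 taken from survival curves, 50% inhibition relative to 0.5% DMSO control; top concentration 150 µM.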

PC-3 = test: Cytotoxicity against androgen-independent human PC3 cells after 72 hrs by MTT assay; type: functional, cell-based; details: PC-3, 72 h; in short: as §2
CWR22R = test: Cytotoxicity against human 22Rv1 cells with H874Y AR mutant after 72 hrs by MTT assay; type: functional, cell-based; details: 22Rv1, 72 h; in short: as §2
[3] = Cytotoxicity against androgen-independent human C4-2B cells with T877A mutant after 72 hrs by MTT assay; type: functional, cell-based; details: LNCaP C4-2B; in short: as §2
[4] = Cytotoxicity against androgen-dependent human MDA PCa 2b cells with T877A/L701H AR mutant after 72 hrs by MTT assay; type: functional, cell-based
In short: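 Seeded at 6000–7000 cells per well in BRFF-HPC1 medium with 20% FBS, incubated overnight, then treated with serial concentrations diluted from DMSO stock (final DMSO 0.5%) for 72 h. Viability by MTT, 2 h with reagent, formazan measured. IC50 from survival curves as 50% inhibition versus 0.5% DMSO vehicle; maximum concentration tested 150 µM.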

[5] = Cytotoxicity against human RWPE1 cells after 72 hrs by MTT assay; type: cell-based; details: RWPE-1, 72 h
In short: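 Non-tumorigenic prostate epithelial line plated at 6000–7000 cells per well in keratinocyte serum-free medium with 0.05 mg/mL bovine pituitary extract and 5 ng/mL EGF; overnight attachment, then compounds at various concentrations in 0.5% final DMSO for 72 h. MTT 2 h, formazan read; IC50 from survival curves versus DMSO control.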

[6] = tested on: T2, Androgen receptor (Homo sapiens), P10275 [W742C]; test: Antagonist activity at androgen receptor W741C mutant in human PC3 cells transiently transfected with pCMV-MMTV-Luc assessed as suppression of DHT-induced receptor transactivation; type: functional, cell-based; details: PC-3; in short: as §1
T2 sequence (whole entry): T1 sequence (whole entry) with W742C, Y875H

Chain of Androgen receptor (Homo sapiens), P10275 [T878A] (P10275 whole entry T878A): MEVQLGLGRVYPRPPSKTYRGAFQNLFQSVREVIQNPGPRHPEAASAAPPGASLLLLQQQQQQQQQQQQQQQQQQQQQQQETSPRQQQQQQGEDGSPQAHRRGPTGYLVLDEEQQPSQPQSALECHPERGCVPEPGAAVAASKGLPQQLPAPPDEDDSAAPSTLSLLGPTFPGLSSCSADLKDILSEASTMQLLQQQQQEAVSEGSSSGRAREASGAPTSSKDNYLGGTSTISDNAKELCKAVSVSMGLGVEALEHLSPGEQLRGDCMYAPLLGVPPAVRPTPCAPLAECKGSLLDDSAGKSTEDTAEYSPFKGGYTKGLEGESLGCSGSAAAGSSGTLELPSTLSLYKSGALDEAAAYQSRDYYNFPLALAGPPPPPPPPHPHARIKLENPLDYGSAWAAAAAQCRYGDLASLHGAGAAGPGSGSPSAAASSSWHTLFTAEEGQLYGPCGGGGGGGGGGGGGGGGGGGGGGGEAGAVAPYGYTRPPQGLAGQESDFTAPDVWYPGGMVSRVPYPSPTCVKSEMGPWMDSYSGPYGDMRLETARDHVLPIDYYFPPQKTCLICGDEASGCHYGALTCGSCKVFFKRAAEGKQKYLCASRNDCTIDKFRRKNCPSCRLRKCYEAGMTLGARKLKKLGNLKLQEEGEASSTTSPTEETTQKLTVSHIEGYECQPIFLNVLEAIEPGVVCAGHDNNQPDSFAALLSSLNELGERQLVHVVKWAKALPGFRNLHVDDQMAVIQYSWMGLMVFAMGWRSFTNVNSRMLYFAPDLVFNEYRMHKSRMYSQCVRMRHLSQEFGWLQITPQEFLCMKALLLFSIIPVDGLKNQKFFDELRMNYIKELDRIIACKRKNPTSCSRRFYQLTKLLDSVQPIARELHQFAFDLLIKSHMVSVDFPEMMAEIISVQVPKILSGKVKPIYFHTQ

SMILES: CC1=C(/C=C/C(=O)/C=C/c2cccc(C(F)(F)F)c2)C(C)(C)CCC1O (centres undefined)
- Activity [1]: Dose-dependent effect
- Activity [2]: Dose-dependent effect
- IC50 (LNCaP): 740 nM
- IC50 (PC-3): 3500 nM
- IC50 (CWR22R): 1700 nM
- IC50 [3]: 1400 nM
- IC50 [4]: 2600 nM
- IC50 [5]: 730 nM
- Activity [6]: Dose-dependent effect
